Source: ChEMBL document CHEMBL3352175, “2',6'-Dihalostyrylanilines, pyridines, and pyrimidines for the inhibition of the catalytic subunit of methionine S-adenosyltransferase-2” (J Med Chem, 2014)
Calls of active or inactive are those of the source. The rule behind the calls is not given here.

Legend:
[1] = target: S-adenosylmethionine synthase isoform type-2 (Homo sapiens) (UniProt P31153); assay: Inhibition of recombinant His-tagged MAT2A (unknown origin) using L-methionine and ATP at 30 uM
Procedure, shortened: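 Purified His-tagged MAT2A holoenzyme (3 μg) preincubated with compound (30 μM final) 10 min at room temperature, then given L-methionine (50 μM) and ATP (50 μM) in 50 mM Tris pH 8.0, 50 mM KCl, MgCl2; 25 min at room temperature. Released Pi measured by malachite green absorbance at 635 nm; triplicate; activity expressed relative to reference lead.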

[2] = Antiproliferative activity against human LS 174T cells by cell viability analyzer; type: functional, cell-based; details: LS174T
Procedure, shortened: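 LS174T colon cancer cells seeded at 3 × 10^4 cells/mL, treated next day with compounds at 1–300 nM (freshly made DMSO stocks diluted in buffer). Proliferation read by automated cell viability counting. Triplicate at each concentration; IC50 from concentration–response curves by nonlinear regression one-site fit.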

[3] = target: Voltage-gated inwardly rectifying potassium channel KCNH2 (Homo sapiens, UniProt Q12809); assay: Inhibition of human ERG over-expressed in HEK293 cell membrane by [3H]dofetilide binding assay; type: cell membranes
Chain of Voltage-gated inwardly rectifying potassium channel KCNH2 (Q12809 whole entry): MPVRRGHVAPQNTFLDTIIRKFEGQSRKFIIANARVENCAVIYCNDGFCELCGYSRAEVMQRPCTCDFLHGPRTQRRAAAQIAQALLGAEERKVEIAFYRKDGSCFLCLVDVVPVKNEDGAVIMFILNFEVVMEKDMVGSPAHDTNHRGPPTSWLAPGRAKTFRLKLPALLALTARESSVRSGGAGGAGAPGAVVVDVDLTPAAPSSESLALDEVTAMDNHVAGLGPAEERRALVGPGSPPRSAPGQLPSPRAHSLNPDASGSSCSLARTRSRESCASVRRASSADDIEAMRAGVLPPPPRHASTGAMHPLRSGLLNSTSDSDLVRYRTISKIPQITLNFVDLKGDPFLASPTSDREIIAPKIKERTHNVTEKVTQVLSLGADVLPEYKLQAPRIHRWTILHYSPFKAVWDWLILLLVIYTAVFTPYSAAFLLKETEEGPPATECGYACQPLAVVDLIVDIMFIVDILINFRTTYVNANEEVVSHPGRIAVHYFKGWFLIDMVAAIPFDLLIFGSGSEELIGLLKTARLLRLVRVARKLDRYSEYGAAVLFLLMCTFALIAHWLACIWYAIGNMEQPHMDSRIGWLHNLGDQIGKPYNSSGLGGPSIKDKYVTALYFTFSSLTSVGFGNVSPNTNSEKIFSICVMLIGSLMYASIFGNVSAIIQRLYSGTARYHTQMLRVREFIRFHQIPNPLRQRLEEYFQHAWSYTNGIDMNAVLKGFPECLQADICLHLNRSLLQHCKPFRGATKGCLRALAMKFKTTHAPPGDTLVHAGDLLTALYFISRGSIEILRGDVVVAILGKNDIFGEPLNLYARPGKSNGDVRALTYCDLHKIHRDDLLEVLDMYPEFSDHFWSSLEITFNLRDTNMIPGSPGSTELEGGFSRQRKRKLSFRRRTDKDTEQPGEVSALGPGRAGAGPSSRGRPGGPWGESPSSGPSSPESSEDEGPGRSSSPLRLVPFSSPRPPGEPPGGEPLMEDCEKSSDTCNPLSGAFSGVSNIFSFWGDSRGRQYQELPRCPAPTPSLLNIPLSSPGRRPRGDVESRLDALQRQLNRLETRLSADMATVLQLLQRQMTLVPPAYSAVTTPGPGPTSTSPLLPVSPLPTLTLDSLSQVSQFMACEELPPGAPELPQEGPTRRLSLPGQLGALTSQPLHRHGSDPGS

[4] = Ratio of IC50 for human ERG to IC50 for inhibition of human LS174T cell proliferation

Chain of S-adenosylmethionine synthase isoform type-2 (Homo sapiens) (P31153 whole entry, looked up, canonical isoform): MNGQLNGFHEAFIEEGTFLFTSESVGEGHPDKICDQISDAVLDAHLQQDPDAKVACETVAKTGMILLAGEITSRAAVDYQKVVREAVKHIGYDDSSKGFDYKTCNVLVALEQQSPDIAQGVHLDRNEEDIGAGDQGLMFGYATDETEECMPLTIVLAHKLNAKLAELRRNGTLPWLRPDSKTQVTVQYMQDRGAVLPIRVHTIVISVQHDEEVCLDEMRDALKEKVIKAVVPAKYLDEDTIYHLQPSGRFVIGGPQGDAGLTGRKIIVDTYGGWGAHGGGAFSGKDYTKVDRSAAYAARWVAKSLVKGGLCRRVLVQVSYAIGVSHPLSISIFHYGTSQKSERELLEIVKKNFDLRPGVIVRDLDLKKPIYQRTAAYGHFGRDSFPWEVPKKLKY

inhibition [1] | SMILES | IC50 [2] [µM] | IC50 [3] [µM] | Ratio IC50 [4]
Active | CN(C)c1ccc(/C=C/c2c(Cl)cccc2Cl)nc1 | 0.0595 |  | 
Active | CN(C)c1ncc(/C=C/c2c(F)cccc2F)cn1 | > 0.2 | 40.5 | 500
Active | CN(C)c1ccc(/C=C/c2c(Cl)cccc2Cl)cn1 | 0.0301 |  | 
Active | CNc1ccc(/C=C/c2c(Cl)cccc2Cl)cc1 | 0.0501 |  | 
Active | CN(C)c1ccc(/C=C/c2c(Cl)cccc2Cl)cc1 | 0.214 |  | 
Active | CN(C)c1ccc(/C=C/c2c(F)cccc2F)nc1 | 0.0579 | 21.1 | 400
Active | CNc1ccc(/C=C/c2c(F)cccc2Cl)cn1 | 0.004 | 19.9 | 5000
Active | CN(C)c1ccc(/C=C/c2c(F)cccc2F)cc1 | 0.0269 |  | 
Active | CNc1ccc(/C=C/c2c(F)cccc2F)cc1 | 0.0076 | 49.1 | 6500
Active | CN(C)c1ccc(/C=C/c2c(F)cccc2Cl)cc1 | 0.0192 |  | 
Active | CNc1ccc(/C=C/c2c(F)cccc2Cl)cc1 | 0.0076 | 49.8 | 6600

Further lines, the molecule ahead of its results:

SMILES | inhibition [1] | IC50 [2] [µM] | IC50 [3] [µM] | Ratio IC50 [4]
CN(C)c1ccc(/C=C/c2c(F)cccc2Cl)nc1 | Active | 0.0204 | 20.7 | 1000
CN(C)c1ncc(/C=C/c2c(F)cccc2Cl)cn1 |  | > 0.2 |  | 
CN(C)c1ncc(/C=C/c2c(Cl)cccc2Cl)cn1 |  | > 0.2 |  | 
CN(C)c1ccc(/C=C/c2c(F)cccc2Cl)cn1 | Active | 0.0047 | 59.5 | 12700
CCNc1ccc(/C=C/c2c(F)cccc2F)cc1 |  | 0.2 |  | 
CNc1ccc(/C=C/c2c(Cl)cccc2Cl)cn1 |  | 0.0196 |  | 
CNc1ncc(/C=C/c2c(F)cccc2Cl)cn1 |  | > 0.2 |  | 
CNc1ncc(/C=C/c2c(Cl)cccc2Cl)cn1 |  | > 0.2 |  | 
CCNc1ccc(/C=C/c2c(F)cccc2F)cn1 |  | 0.0313 |  | 
CNc1ncc(/C=C/c2c(F)cccc2F)cn1 | Active | > 0.2 |  | 
CN(C)c1ccc(/C=C/c2c(F)cccc2F)cn1 | Active | 0.0133 |  | 
CCNc1ncc(/C=C/c2c(F)cccc2F)cn1 |  | > 0.2 |  | 
CNc1ccc(/C=C/c2c(F)cccc2F)cn1 |  | 0.0301 |  | 
